Shown are actives, neighbours in structure and some others; about 4.9% of the full set was active somewhere.
STAT3 activator = increases IL-6 driven STAT3 reporter signal | U3A cells, IL-6 STAT3-luciferase reporter, luminescence; 100% = signal with IL-6 EC80 alone | 190,000 compounds, 0.91% hits | activation (% of control), % at 5.6 µM;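 active means activation above the screen-wide mean of compound activation plus 3 SD, cut at about 130% in these data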
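Assay system – human STAT1-deficient U3A cells with stable STAT3-luciferase reporter · Also added – IL-6 (33 ng/mL) · Schedule – compound 1 h, then IL-6 6 h at 37 °C · Technique – reporter luminescence signal · Evaluation – % activation versus median of IL-6-stimulated wells · Benchmarks – IL-6-only wells as 100% reference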
STAT1 inh = inhibitors of IFN-gamma induced STAT1 signaling; inhibition, % at 5.5 µM; 200,000 compounds, 0.35% hits; NIH 3T3 STAT1-luciferase reporter, luminescence;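 active means inhibition above a set limit, the mean inhibition across all tested compounds plus 3 SD, cut at about 34% in these data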
NF-kB expr up = compounds increasing NF-kB expression in human neuronal cells; AID 1239; NF-kB reporter expression; hits give high values; 190,000 compounds, 1.6% hits; fold change at 12.5 µM; in the data active means fold change above about 3.3
APP 5'UTR act = activates APP 5'UTR luciferase reporter | 190,000 compounds, 1% hits | SH-SY5Y APP 5'UTR luciferase reporter, luminescence; zero percent = DMSO vehicle wells | activation, % at 2 µM;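 active means activation above a set limit, based on mean plus 3 SD of controls, cut at about 140% in these data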
STAT1 activator = activators of IFN-gamma induced STAT1 signaling; NIH 3T3 STAT1-luciferase reporter, luminescence; 100% = IFN-gamma alone, no compound; AID 932; 200,000 compounds, 2.6% hits; activation (% of control), % at 5.5 µM;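 active means activation above the screen-wide mean activation plus 3 SD, cut at about 130% in these data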
STAT3 inh-1 = STAT3 signaling inhibition. AID 862. U3A cells, IL-6 STAT3-luciferase reporter, luminescence; host cell line lacks STAT1. inhibition, % at 5.5 µM. 190,000 compounds, 0.89% hits;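 active means inhibition above the mean inhibition across all screened compounds plus 3 SD, cut at about 44% in these data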
STAT3 inh-2 = STAT3 inhibition, confirmation assay; shares compounds with STAT3 inh-1; U3A cells, IL-6 STAT3 luciferase reporter, luminescence; cell line lacks STAT1; inhibition, % at 5.7 µM; 1,200 compounds, 45% hits;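 active means inhibition above the hit cutoff computed for the primary STAT3 screen, cut at about 44% in these data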
NFkB inh STAT3ct = counter-screen for STAT3 inhibitors: NF-kappaB inhibition. shares compounds with STAT3 inh-1. HEK293T NF-kB luciferase reporter, TNF-alpha induced. inhibition, % at 5.7 µM. 1,200 compounds, 36% hits;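 active means inhibition above the mean of solvent-only control wells plus 3 SD, cutoff set per campaign, cut at about 13% in these data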
STAT1 inh STAT3c = counter-screen for STAT3 inhibitors: STAT1 inhibition. shares compounds with STAT3 inh-1. NIH 3T3 STAT1-luciferase reporter, IFN-gamma induced, luminescence. inhibition, % at 5.7 µM. 1,200 compounds, 27% hits. AID 1317;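 active means inhibition above the mean plus 3 SD of solvent-only control wells, limit set per screening run, cut at about 16% in these data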
A number is an active result; . = inactive; / = no result given.

SMILES	STAT3 activator	STAT1 inh	NF-kB expr up	APP 5'UTR act	STAT1 activator	STAT3 inh-1	STAT3 inh-2	NFkB inh STAT3ct	STAT1 inh STAT3c
O=C1C(C=Nc2ccccc2O)=C(O)c2ccccc21	.	.	5	.	.	49	.	.	.
CC(C)C(=O)Nc1ncc(Cc2ccc(Cl)cc2)s1	.	.	.	.	.	.	/	/	/
CCS(=O)(=O)C1=NN2C(=N)/C(=C\c3ccc(SCc4ccco4)o3)C(=O)N=C2S1	.	.	.	.	.	.	/	/	/
O=C(c1cc(-c2ccc(Cl)cc2Cl)on1)N1CCOCC1	.	.	.	196	.	50	.	.	.
Cc1sc2ncnc(NCc3cccs3)c2c1C	.	.	.	.	.	48.4	.	.	.
CCC(CC)C(=O)Nc1nnc(SCC(=O)NC(C)(C)C)s1	.	.	.	.	.	.	/	/	/
COc1ccc(-c2cn(-c3ccc(OC)cc3)c3[n+]2-c2ccccc2CC3)cc1	.	.	.	.	.	73.2	79.0	.	23.4
Cc1ccc(Nc2nc(C(=O)N3CCC(C(=O)N4CCN(C)CC4)CC3)cs2)cc1	.	.	.	.	.	.	/	/	/
CCOCC(=O)Nc1nc2ccc(OC)cc2s1	.	.	.	.	.	.	/	/	/
O=C(Nc1ccc(SC(F)F)cc1)c1ccc2nccnc2c1	.	.	.	.	.	48.2	.	.	.
Oc1c(Br)cc(Br)cc1/C=N/c1nc2c(s1)CCCC2	.	.	.	.	.	.	/	/	/
CCCOC(=S)Nc1ccccc1	.	.	.	.	.	.	/	/	/
CCOC(=O)c1sc2nc(CC(=O)OC)nc(NCc3ccc(Cl)cc3)c2c1C	.	.	.	.	.	44	50	.	.
Cc1ccc(NC(=S)N2CCC(c3ccc(C)cc3)C2)cc1 (configuration not stated)	.	.	.	.	.	.	/	/	/
COc1ccc(NS(=O)(=O)c2ccc(NC(=O)c3ccc(CN4CCOCC4)cc3)cc2)cc1	.	.	.	.	.	73.1	66.0	15.8	.
O=S(=O)(c1ccccc1)N1CCN(c2nc3ccccc3s2)CC1	.	.	.	.	.	.	/	/	/
Cc1ccc(/C=C/C(=O)NC2=NCCS2)cc1	.	.	5.6	180.2	147.1	70.6	.	.	.
Cc1ccc(-c2nn(-c3ccccc3)cc2/C=N/NC(=O)c2ccc(Br)o2)cc1	.	.	.	.	.	46	.	.	.
Cc1ccn2cc(C(=O)Nc3ccc4c(c3)OCCO4)nc2c1	.	.	.	142.9	149.9	44.5	.	.	.
Cc1nc(Nc2nc3ccccc3o2)nc2c1CCC2	.	.	3.7	.	.	70	.	.	.
CCN(c1ccc(NC(=O)CN2C(=O)NC3(CCOc4ccccc43)C2=O)cc1)C(C)C (configuration not stated)	.	.	.	.	.	.	/	/	/
c1ccc(CC2CCN(c3ncnc4sccc34)CC2)cc1	.	.	.	.	.	83	79	.	.
CCN(CC)S(=O)(=O)c1ccc(NC(=O)c2ccc(CN3CCOCC3)cc2)cc1	.	.	.	.	.	66	80	26	.
C/C(=N\NC(=O)c1cc(-c2cccc([N+](=O)[O-])c2)n[nH]1)c1ccccc1O	.	.	.	.	.	.	/	/	/
Cc1ccc(NC(=O)CN(C)C(=O)c2ccc(S(=O)(=O)N(C)c3ccccc3)cc2)cc1	.	.	.	.	.	.	/	/	/
SMILES	STAT3 activator	STAT1 inh	NF-kB expr up	APP 5'UTR act	STAT1 activator	STAT3 inh-1	STAT3 inh-2	NFkB inh STAT3ct	STAT1 inh STAT3c
Cc1cc(CSc2ccccc2)ccc1NC(=O)c1ccc(CN2CCOCC2)cc1	.	.	.	.	.	73	79	30	17
CCOc1ccccc1C(=O)Nc1cnn(Cc2ccc(F)cc2)c1	.	.	.	.	.	.	/	/	/
CC(C)Cn1c(N)c(C(=O)CSc2nc3ccccc3c(=O)n2CCCN2CCOCC2)c(=O)n(C)c1=O	.	.	.	.	.	.	/	/	/
COc1ccc(OCC(=O)Nc2cc(-c3nn(C)c(=O)c4ccccc34)ccc2OC)cc1	.	.	.	.	.	51	48	22	25
CCCCNC(=S)NC(C)(C)CO	.	.	.	.	.	.	/	/	/
CC1Cc2cc(-c3csc(NC(=O)Cc4ccccc4)n3)ccc2N1S(C)(=O)=O (configuration not stated)	.	.	.	.	.	66.0	53.1	13.0	.
COc1ccc(/C=N\n2nnc3ccccc32)cc1	.	.	.	191	.	93	62	32	.
COc1cc(-c2cc(=O)c3c(O)cc(O)cc3o2)ccc1O	/	.	.	.	.	/	/	/	/
CC(C)c1cc(NC(=O)CCl)on1	.	.	.	.	.	53	.	.	.
Cc1ccc(NC2=Nc3ccccc3CS2)cc1	.	.	5.6	184	.	59	.	.	.
Cc1ccc(C)n1-c1ccc(-c2ccnc(N)n2)cc1	.	.	.	.	.	45	.	.	.
C=CCOc1ccc(Br)cc1CNC(C)(C)C	.	.	.	.	.	.	/	/	/
O=C(Nc1ccc(S(=O)(=O)N2CCCCC2)cc1)c1ccc(CN2CCOCC2)cc1	.	.	.	.	.	83	80	29	.
O=C(Nc1ccc(S(=O)(=O)N2CCCC2)cc1)c1ccc(CN2CCOCC2)cc1	.	.	.	.	.	65	52	15	.
O=[N+]([O-])c1ccc(S(=O)(=O)N/N=C/c2ccco2)cc1	.	.	.	.	.	.	/	/	/
O=C(Nc1ccc(Cc2ccncc2)cc1)c1ccc(S(=O)(=O)N2CCOCC2)cc1	.	.	.	.	.	70	57	.	.
COc1ccc(C(=O)NC(=S)NCC2CCCO2)cc1 (configuration not stated)	.	.	.	.	.	.	/	/	/
COc1ccc(-n2c(-c3ccc(Br)cc3)c[n+]3c2SC(C)C3)cc1 (configuration not stated)	.	.	.	.	.	46	.	.	22
O=C(c1ccc(C(=O)N2CCCc3ccccc32)s1)N1CCCc2ccccc21	.	.	.	.	.	.	/	/	/
O=C(c1cc(COc2c(F)cccc2F)on1)N1CCC(c2ccncc2)CC1	.	.	.	.	.	52.9	59.0	18.3	19.5

Screening results (PubChem BioAssay)
